Legend:
[1] = molecular target: Serine/threonine-protein kinase 26 (Homo sapiens) (UniProt Q9P289); test: Inhibition of MST4 (unknown origin) at 100 nM relative to control
[2] = molecular target: Serine/threonine-protein kinase Chk1 (Homo sapiens) (UniProt O14757); test: Inhibition of CHK1 (unknown origin) at 100 nM relative to control
[3] = molecular target: Serine/threonine-protein kinase 26 (Homo sapiens) (UniProt Q9P289); test: Inhibition of MST4 (unknown origin) at 500 nM relative to control
[4] = Plasma concentration in BALB/c mouse at 2.5 mg/kg, iv at 1 hr by LC/MS-MS analysis; assay type: ADME, organism-based
[5] = molecular target: Protein-tyrosine kinase 6 (Homo sapiens) (UniProt Q13882); test: Inhibition of BRK (unknown origin) at 100 nM relative to control
[6] = molecular target: Tyrosine-protein kinase CSK (Homo sapiens) (UniProt P41240); test: Inhibition of CSK (unknown origin) at 100 nM relative to control
[7] = molecular target: Tyrosine-protein kinase JAK3 (Homo sapiens) (UniProt P52333); test: Inhibition of JAK3 (unknown origin) at 500 nM relative to control
[8] = molecular target: Tyrosine-protein kinase Lck (Homo sapiens) (UniProt P06239); test: Inhibition of LCK (unknown origin) at 500 nM relative to control
4T1 [9] = test: Antitumor activity against mouse 4T1 cells allografted in Balb/C mouse assessed as tumor growth inhibition at 15 mg/kg, iv administered every 3 days for 21 days measured 2 times for every week during dosing relative to control; assay type: functional; details: 4T1, iv, read-out: TGI
[10] = Plasma concentration in BALB/c mouse at 2.5 mg/kg, iv at 0.25 hrs by LC/MS-MS analysis; assay type: ADME, organism-based
[11] = molecular target: Ribosomal protein S6 kinase beta-1 (Homo sapiens) (UniProt P23443); test: Inhibition of S6K1 (unknown origin) at 500 nM relative to control
MCF7 = test: Antiproliferative activity against human MCF7 cells
[12] = molecular target: Protein-tyrosine kinase 6 (Homo sapiens) (UniProt Q13882); test: Inhibition of BRK (unknown origin) at 500 nM relative to control
[13] = molecular target: Serine/threonine-protein kinase Nek6 (Homo sapiens) (UniProt Q9HC98); test: Inhibition of NEK6 (unknown origin) at 500 nM relative to control
[14] = molecular target: Tyrosine-protein kinase JAK3 (Homo sapiens) (UniProt P52333); test: Inhibition of JAK3 (unknown origin) at 100 nM relative to control
[15] = molecular target: Ribosomal protein S6 kinase beta-1 (Homo sapiens) (UniProt P23443); test: Inhibition of S6K1 (unknown origin) at 100 nM relative to control
[16] = molecular target: Serine/threonine-protein kinase PLK1 (Homo sapiens) (UniProt P53350); test: Inhibition of PLK1 (unknown origin) at 500 nM relative to control
[17] = molecular target: Dual specificity tyrosine-phosphorylation-regulated kinase 1A (Homo sapiens) (UniProt Q13627); details: at 100 nM
[18] = molecular target: Glycogen synthase kinase-3 beta (Homo sapiens) (UniProt P49841); test: Inhibition of GSK3b (unknown origin) at 100 nM relative to control
[19] = molecular target: Tyrosine-protein kinase CSK (Homo sapiens) (UniProt P41240); test: Inhibition of CSK (unknown origin) at 500 nM relative to control
4T1 [20] = test: Antiproliferative activity against mouse 4T1 cells after 24 hrs by MTT assay; details: 4T1, 24 h
[21] = molecular target: Tyrosine-protein kinase Lck (Homo sapiens) (UniProt P06239); test: Inhibition of LCK (unknown origin) at 100 nM relative to control
[22] = molecular target: Aurora kinase A (Homo sapiens) (UniProt O14965); test: Inhibition of aurora A (unknown origin) at 100 nM relative to control
[23] = molecular target: Serine/threonine-protein kinase Sgk1 (Homo sapiens) (UniProt O00141); test: Inhibition of SGK (unknown origin) at 100 nM relative to control
MDA-MB-468 = test: Antiproliferative activity against human MDA-MB-468 cells
MDA-MB-231 = test: Antiproliferative activity against human MDA-MB-231 cells
[24] = Selectivity ratio of IC50 for HEK cells to IC50 for human MCF7 cells
[25] = molecular target: Insulin receptor-related protein (Homo sapiens) (UniProt P14616); test: Inhibition of IRR (unknown origin) at 100 nM relative to control
[26] = molecular target: Phosphatidylinositol 4,5-bisphosphate 3-kinase catalytic subunit alpha isoform (Homo sapiens) (UniProt P42336); test: Inhibition of PI3Kalpha (unknown origin) at 100 nM relative to control
[27] = molecular target: Vascular endothelial growth factor receptor 1 (Homo sapiens) (UniProt P17948); test: Inhibition of VEGFR1 (unknown origin) at 500 nM relative to control
[28] = molecular target: Phosphatidylinositol 4,5-bisphosphate 3-kinase catalytic subunit alpha isoform (Homo sapiens) (UniProt P42336); test: Inhibition of PI3Kalpha (unknown origin) at 500 nM relative to control
[29] = molecular target: Insulin receptor-related protein (Homo sapiens) (UniProt P14616); test: Inhibition of IRR (unknown origin) at 500 nM relative to control
[30] = Plasma concentration in BALB/c mouse at 2.5 mg/kg, iv at […] by LC/MS-MS analysis; assay type: ADME, organism-based
[31] = molecular target: Serine/threonine-protein kinase Nek6 (Homo sapiens) (UniProt Q9HC98); test: Inhibition of NEK6 (unknown origin) at 100 nM relative to control
[32] = molecular target: Dual specificity tyrosine-phosphorylation-regulated kinase 1A (Homo sapiens) (UniProt Q13627); details: at 500 nM
T47D = test: Antiproliferative activity against human T47D cells after 72 hrs by SRB assay
[33] = molecular target: Inhibitor of nuclear factor kappa-B kinase subunit beta (Homo sapiens) (UniProt O14920); test: Inhibition of IKKbeta (unknown origin) at 500 nM relative to control
[34] = molecular target: Mitogen-activated protein kinase 10 (Homo sapiens) (UniProt P53779); test: Inhibition of JNK3 (unknown origin) at 100 nM relative to control
BT-549 = test: Antiproliferative activity against human BT549 cells
[35] = molecular target: Serine/threonine-protein kinase Chk1 (Homo sapiens) (UniProt O14757); test: Inhibition of CHK1 (unknown origin) at 500 nM relative to control
[36] = molecular target: Inhibitor of nuclear factor kappa-B kinase subunit beta (Homo sapiens) (UniProt O14920); test: Inhibition of IKKbeta (unknown origin) at 100 nM relative to control
HCT-116 = test: Antiproliferative activity against human HCT116 cells after 72 hrs by SRB assay; details: HCT-116, 72 h
[37] = molecular target: Glycogen synthase kinase-3 beta (Homo sapiens) (UniProt P49841); test: Inhibition of GSK3b (unknown origin) at 500 nM relative to control
[38] = molecular target: Vascular endothelial growth factor receptor 1 (Homo sapiens) (UniProt P17948); test: Inhibition of VEGFR1 (unknown origin) at 100 nM relative to control
[39] = molecular target: Aurora kinase A (Homo sapiens) (UniProt O14965); test: Inhibition of aurora A (unknown origin) at 500 nM relative to control
SH-SY5Y = test: Antiproliferative activity against human SH-SY5Y cells after 24 hrs by MTT assay; assay type: functional, cell-based
[40] = molecular target: Serine/threonine-protein kinase PLK1 (Homo sapiens) (UniProt P53350); test: Inhibition of PLK1 (unknown origin) at 100 nM relative to control
[41] = molecular target: Mitogen-activated protein kinase 10 (Homo sapiens) (UniProt P53779); test: Inhibition of JNK3 (unknown origin) at 500 nM relative to control
[42] = Antiproliferative activity against HEK cells; details: Homo sapiens, HEK293
[43] = Plasma concentration in BALB/c mouse at 2.5 mg/kg, iv at 0.5 hrs by LC/MS-MS analysis; assay type: ADME, organism-based
[44] = molecular target: Serine/threonine-protein kinase Sgk1 (Homo sapiens) (UniProt O00141); test: Inhibition of SGK (unknown origin) at 500 nM relative to control
Mus musculus [45] = test: Toxicity in Balb/C mouse allografted with mouse 4T1 cells assessed as body weight loss at 5 mg/kg, iv administered every 3 days for 21 days measured 2 times for every week during dosing; assay type: organism-based; details: in vivo
In short: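 Female Balb/c mice received 1×10^6 4T1 cells into the second mammary fat pad. At about 100 mm3 tumor volume they were split into groups of five. Doses were given iv by tail vein in 200 µL every three days for 21 days, with a PBS diluent control. Body weight and tumor size were measured twice weekly, and the experiment was repeated twice.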

4T1 [46] = test: Antitumor activity against mouse 4T1 cells allografted in Balb/C mouse assessed as tumor growth inhibition at 5 mg/kg, iv administered every 3 days for 21 days measured 2 times for every week during dosing relative to control; assay type: functional; details: 4T1, iv, read-out: TGI
In short: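 4T1 cells were grown in RPMI-1640 with 10% FBS, pyruvate and NEAA at 37 °C and 5% CO2. Female Balb/C mice received 1×10^6 cells into the second mammary fat pad. At about 100 mm3, mice were grouped five per group and dosed by tail vein in 200 µL (PBS diluent) every three days for 21 days. Tumor volume (L×B²/2, caliper) and body weight were taken twice weekly. The experiment was repeated twice.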

Mus musculus [47] = test: Toxicity in Balb/C mouse allografted with mouse 4T1 cells assessed as mortality at 5 mg/kg, iv administered every 3 days for 21 days; assay type: organism-based; details: in vivo

Chain of Glycogen synthase kinase-3 beta (Homo sapiens) (P49841 whole entry, looked up): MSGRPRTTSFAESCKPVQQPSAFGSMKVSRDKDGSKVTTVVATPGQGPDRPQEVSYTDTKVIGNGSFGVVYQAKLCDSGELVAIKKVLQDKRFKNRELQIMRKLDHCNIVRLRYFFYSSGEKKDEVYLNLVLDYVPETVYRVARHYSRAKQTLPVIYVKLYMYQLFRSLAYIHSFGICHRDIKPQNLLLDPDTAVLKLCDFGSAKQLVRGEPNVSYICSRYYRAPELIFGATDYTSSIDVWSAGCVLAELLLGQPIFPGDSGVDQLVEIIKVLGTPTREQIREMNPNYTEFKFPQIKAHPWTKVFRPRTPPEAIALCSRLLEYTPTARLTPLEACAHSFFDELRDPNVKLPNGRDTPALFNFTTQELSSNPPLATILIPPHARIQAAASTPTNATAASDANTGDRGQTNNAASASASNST
Chain of Mitogen-activated protein kinase 10 (Homo sapiens) (P53779 whole entry): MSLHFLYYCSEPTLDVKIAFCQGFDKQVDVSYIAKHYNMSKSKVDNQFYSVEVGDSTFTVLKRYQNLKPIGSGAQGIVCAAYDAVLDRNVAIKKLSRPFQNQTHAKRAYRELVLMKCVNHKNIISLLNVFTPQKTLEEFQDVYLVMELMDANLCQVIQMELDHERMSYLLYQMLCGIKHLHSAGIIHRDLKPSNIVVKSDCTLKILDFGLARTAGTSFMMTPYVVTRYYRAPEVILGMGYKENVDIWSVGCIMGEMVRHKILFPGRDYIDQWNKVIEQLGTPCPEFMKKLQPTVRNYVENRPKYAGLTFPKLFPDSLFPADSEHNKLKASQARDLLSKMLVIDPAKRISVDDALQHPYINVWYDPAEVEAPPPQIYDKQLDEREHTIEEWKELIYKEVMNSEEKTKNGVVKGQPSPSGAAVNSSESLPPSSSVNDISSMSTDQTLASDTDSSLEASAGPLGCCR
Chain of Tyrosine-protein kinase JAK3 (Homo sapiens) (P52333 whole entry): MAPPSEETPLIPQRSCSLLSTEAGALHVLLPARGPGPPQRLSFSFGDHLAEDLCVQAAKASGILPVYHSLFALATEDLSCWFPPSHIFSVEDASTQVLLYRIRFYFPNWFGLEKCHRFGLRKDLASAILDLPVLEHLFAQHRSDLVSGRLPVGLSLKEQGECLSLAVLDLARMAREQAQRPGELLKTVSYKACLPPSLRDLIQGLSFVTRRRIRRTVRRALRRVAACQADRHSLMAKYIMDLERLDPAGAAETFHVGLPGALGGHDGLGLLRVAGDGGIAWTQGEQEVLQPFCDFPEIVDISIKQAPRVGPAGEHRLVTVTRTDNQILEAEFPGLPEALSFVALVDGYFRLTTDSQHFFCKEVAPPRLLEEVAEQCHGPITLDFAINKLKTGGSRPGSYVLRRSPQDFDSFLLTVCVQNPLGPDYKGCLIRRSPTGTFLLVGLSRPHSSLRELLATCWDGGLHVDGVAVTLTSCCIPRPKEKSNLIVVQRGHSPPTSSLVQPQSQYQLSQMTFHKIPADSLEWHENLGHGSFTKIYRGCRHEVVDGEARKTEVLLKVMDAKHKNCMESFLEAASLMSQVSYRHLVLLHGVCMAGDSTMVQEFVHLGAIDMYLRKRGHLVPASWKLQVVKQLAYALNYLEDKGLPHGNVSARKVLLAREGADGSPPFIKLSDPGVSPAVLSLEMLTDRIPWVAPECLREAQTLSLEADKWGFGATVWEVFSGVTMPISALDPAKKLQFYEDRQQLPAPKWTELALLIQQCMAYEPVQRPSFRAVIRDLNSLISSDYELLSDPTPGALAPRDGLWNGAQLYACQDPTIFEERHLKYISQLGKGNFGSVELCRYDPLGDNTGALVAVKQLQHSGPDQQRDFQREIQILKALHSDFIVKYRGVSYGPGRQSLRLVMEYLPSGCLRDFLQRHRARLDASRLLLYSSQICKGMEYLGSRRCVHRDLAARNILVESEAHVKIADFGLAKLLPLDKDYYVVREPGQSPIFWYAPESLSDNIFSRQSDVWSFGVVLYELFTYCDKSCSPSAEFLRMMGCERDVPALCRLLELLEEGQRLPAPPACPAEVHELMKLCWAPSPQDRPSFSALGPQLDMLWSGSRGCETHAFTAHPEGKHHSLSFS
Chain of Insulin receptor-related protein (Homo sapiens) (P14616 27-742 limits assumed): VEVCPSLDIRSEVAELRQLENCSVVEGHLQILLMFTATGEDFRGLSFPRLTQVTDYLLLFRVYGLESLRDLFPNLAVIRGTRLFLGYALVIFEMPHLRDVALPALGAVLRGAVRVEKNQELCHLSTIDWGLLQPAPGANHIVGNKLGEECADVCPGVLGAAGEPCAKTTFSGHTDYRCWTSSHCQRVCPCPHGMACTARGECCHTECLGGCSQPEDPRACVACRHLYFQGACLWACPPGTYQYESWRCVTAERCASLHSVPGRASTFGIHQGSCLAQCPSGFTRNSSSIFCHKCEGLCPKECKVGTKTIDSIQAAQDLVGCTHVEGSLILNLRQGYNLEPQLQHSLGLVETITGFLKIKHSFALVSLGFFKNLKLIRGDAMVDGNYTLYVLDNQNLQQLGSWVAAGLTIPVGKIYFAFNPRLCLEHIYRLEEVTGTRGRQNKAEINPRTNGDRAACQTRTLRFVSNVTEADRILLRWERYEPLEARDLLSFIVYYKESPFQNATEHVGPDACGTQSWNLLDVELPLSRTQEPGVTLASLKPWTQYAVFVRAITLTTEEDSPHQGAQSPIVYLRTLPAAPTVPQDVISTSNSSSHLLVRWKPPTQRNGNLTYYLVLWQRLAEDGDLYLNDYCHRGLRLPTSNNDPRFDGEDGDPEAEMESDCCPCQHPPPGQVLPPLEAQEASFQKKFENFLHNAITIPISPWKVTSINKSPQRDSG
Chain of Insulin receptor-related protein (Homo sapiens) (P14616 747-1297 limits assumed): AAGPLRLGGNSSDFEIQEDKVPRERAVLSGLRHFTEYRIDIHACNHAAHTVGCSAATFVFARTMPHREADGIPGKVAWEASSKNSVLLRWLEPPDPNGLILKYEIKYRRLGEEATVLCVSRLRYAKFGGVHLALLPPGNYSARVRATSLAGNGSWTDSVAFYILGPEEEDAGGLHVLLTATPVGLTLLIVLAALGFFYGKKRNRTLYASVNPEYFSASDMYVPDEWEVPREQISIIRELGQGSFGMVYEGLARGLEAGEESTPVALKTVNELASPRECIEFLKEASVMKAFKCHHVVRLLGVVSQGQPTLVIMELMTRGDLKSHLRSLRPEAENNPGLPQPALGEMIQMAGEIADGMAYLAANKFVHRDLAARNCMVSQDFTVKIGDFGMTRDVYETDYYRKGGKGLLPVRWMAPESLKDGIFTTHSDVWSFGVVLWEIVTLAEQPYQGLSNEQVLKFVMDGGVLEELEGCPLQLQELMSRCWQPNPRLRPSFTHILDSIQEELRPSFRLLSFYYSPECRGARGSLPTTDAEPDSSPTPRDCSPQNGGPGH
Chain of Inhibitor of nuclear factor kappa-B kinase subunit beta (Homo sapiens) (O14920 whole entry): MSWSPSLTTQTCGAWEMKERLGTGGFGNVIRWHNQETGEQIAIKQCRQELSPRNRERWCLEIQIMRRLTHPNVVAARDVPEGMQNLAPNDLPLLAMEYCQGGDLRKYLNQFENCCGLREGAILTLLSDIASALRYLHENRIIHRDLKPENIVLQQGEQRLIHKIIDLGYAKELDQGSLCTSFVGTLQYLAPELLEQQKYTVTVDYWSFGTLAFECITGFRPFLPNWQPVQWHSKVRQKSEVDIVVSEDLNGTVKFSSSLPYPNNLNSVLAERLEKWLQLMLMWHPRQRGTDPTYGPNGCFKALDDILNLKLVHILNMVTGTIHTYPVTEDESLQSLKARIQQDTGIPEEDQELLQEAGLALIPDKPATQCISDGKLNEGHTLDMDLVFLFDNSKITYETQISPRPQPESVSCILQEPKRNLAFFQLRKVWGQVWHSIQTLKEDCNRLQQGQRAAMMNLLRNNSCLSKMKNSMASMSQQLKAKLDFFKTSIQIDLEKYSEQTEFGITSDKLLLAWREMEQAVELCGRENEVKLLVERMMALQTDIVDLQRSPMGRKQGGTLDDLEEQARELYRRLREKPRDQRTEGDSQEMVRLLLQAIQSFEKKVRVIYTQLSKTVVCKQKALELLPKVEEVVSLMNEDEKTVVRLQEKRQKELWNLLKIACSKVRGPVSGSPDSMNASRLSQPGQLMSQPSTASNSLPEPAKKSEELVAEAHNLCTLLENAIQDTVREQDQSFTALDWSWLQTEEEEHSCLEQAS
Chain of Serine/threonine-protein kinase PLK1 (Homo sapiens) (P53350 whole entry): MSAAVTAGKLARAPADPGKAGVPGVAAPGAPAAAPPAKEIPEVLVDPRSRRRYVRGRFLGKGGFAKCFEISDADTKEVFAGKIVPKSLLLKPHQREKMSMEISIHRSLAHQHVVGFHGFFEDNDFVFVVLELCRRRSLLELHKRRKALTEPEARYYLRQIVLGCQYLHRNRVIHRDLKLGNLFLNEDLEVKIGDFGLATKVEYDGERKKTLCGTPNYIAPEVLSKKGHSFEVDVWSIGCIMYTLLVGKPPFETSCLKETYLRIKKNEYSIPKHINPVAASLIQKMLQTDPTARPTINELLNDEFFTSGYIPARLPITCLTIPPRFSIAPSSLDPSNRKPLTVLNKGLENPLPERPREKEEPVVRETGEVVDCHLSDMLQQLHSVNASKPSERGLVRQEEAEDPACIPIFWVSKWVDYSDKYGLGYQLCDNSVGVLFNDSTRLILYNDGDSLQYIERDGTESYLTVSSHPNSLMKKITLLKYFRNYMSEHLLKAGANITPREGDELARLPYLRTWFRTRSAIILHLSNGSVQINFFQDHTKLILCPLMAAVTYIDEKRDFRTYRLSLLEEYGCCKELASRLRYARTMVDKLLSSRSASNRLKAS
Chain of Serine/threonine-protein kinase Nek6 (Homo sapiens) (Q9HC98 whole entry): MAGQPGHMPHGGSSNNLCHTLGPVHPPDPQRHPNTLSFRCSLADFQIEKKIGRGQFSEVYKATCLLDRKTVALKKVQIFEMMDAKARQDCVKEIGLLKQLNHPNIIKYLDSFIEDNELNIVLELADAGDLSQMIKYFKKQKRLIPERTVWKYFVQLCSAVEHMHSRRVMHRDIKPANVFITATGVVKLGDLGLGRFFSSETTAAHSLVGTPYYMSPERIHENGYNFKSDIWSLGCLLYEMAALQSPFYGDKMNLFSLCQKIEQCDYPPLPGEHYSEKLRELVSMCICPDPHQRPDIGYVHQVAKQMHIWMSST

COc1ccnc2[nH]cc(-c3ccnc(N)n3)c12 [MERIOLIN 3]
inhibition [1]: 6.7% | inhibition [2]: 13.4% | inhibition [3]: 11.4% | concentration at 1 h [4]: 0.0353 µg/mL | inhibition [5]: 10.6% | inhibition [6]: 6.9% | inhibition [7]: 14.6% | inhibition [8]: 8.3% | inhibition in vivo at 15 mg/kg (4T1 [9]): 95% | concentration at 0.25 h [10]: 0.141 µg/mL | inhibition [11]: 91.7% | IC50 (MCF7): 0.2 µM | inhibition [12]: 9.5% | inhibition [13]: 20.1% | inhibition [14]: 31.9% | inhibition [15]: 84.5% | inhibition [16]: 14.6% | inhibition [17]: 96% | inhibition [18]: 13.4% | inhibition [19]: -4.6% | IC50 (4T1 [20]): 0.65 µM | inhibition [21]: 7.3% | inhibition [22]: 10.6% | inhibition [23]: 29.3% | IC50 (MDA-MB-468): 0.16 µM | IC50 (MDA-MB-231): 0.2 µM | Ratio IC50 [24]: 0.94 | inhibition [25]: 6.9% | inhibition [26]: 11.5% | inhibition [27]: 3.1% | inhibition [28]: 21.1% | inhibition [29]: -4.6% | concentration at […] [30]: 0.313 µg/mL | inhibition [31]: 4.1% | inhibition [32]: 98.3% | IC50 (T47D): 0.2 µM | inhibition [33]: 43.8% | inhibition [34]: -7.9% | IC50 (BT-549): 0.13 µM | inhibition [35]: 13.7% | inhibition [36]: 37.2% | IC50 (HCT-116): 0.1 µM | inhibition [37]: 13.7% | inhibition [38]: 0.9% | inhibition [39]: 9.5% | IC50 (SH-SY5Y): 0.12 µM | inhibition [40]: -1.7% | inhibition [41]: -2.6% | IC50 [42]: 0.188 µM | concentration at 0.5 h [43]: 0.0549 µg/mL | inhibition [44]: 38.1%

COc1cccc2c1C(=O)c1c(O)c3c(c(O)c1C2=O)C[C@@](O)(C(=O)CO)C[C@@H]3O[C@H]1C[C@H](N)[C@H](O)[C@H](C)O1 [DOXORUBICIN]
Activity (Mus musculus [45]): Toxic | inhibition in vivo at 5 mg/kg (4T1 [46]): 97.3% | Activity (Mus musculus [47]): Non-Toxic

— ChEMBL document CHEMBL4028900, “Design of Novel 3-Pyrimidinylazaindole CDK2/9 Inhibitors with Potent In Vitro and In Vivo Antitumor Efficacy in a Triple-Negative Breast Cancer Model” (J Med Chem, 2017)
